The values that follow come from ChEMBL document CHEMBL1153564 (Antimicrob Agents Chemother, 2008).

Converted amounts (≈) assume the structure as drawn. The source made the active and inactive calls. No cut-off for these calls is given here. Starred links: 1 amine or outer side, 2 acyl side, 3 side chain; linkers in the order of their positions; H or OH if unused. Positions of bridges follow the written chain, without caps; N, C: chain ends. Non-standard residues stand in square brackets, D forms with d. Residues, ends and D or L forms follow the SMILES beside them. *: point of attachment. pTerphenylCO(4''-OnC5H11) = CCCCCOc1ccc(-c2ccc(-c3ccc(C(=O)*)cc3)cc2)cc1; Orn(4R-OH,5R-OH) = O=C([C@H](C[C@@H](O)[C@@H](O)N[*:3])N[*:1])[*:2]; hTyr(3S-OH,4S-OH) = N[C@H](C(=O)O)[C@H](O)[C@@H](O)c1ccc(O)cc1; Pro(3S-OH,4S-Me) = C[C@H]1CN[C@H](C(=O)O)[C@H]1O; Hyp = O=C(O)[C@@H]1C[C@@H](O)CN1

In series [1] the test system is Nakaseomyces glabratus. Nature of the series: Antifungal activity against Candida glabrata 5376 infected in neutropenic ICR/Swiss mouse candidiasis model assessed as dose required to maintain […] of 3.71 +/- 0.21 log10CFU per kidney administered intraperitoneally every 16 hrs up to 4 days measured per 96 hrs.
Series [2] deals with Nakaseomyces glabratus. In words: Antifungal activity against Candida glabrata 33609 assessed as complete growth inhibition after 24 hrs by CLSI end point method. The series is classed as functional. The note with it: Nakaseomyces glabratus, 33609, 24 h. The method in brief:
(§1)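 CLSI M27-A2 broth dilution. Two end points read against the drug-free control well: partial inhibition (CLSI end point) and complete inhibition. Run in duplicate on four separate occasions; value is the mean. Drug stock in DMSO, diluted in 0.9% NaCl.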

Series [3] in a line: Cmax in human at 100 mg/day. The series is classed as ADME, organism-based. More on the design: dose 100 mg/day. As to conditions: in vivo.
The test system of series [4] is Nakaseomyces glabratus. Nature of the series: Antifungal activity against Candida glabrata 37661 infected in neutropenic ICR/Swiss mouse candidiasis model assessed as fungal count per kidney administered 2 hrs postinfection measured up to 48 hrs. The series is classed as functional. The essentials:
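Female ICR/Swiss mice (23–27 g) made neutropenic with cyclophosphamide s.c. (150 mg/kg day −4, 100 mg/kg day −1, 100 mg/kg day +2). Infected by tail vein with 0.1 ml inoculum (~6.1 log10 CFU/ml). Kidneys of untreated mice were homogenised and plated on SDA for 24 h at 35°C. Growth over 48 h is given as log10 CFU/kidney.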

A short description of series [5]: Steady state AUC in human at 100 mg/day. The series is classed as ADME, organism-based. As to conditions: in vivo.
The test system of series [6] is Candida albicans. In words: Antifungal activity against Candida albicans K-1 infected in neutropenic ICR/Swiss mouse candidiasis model assessed as dose required for 1-log10 reduction in […] per kidney administered intraperitoneally every 48 hrs up to 4 days measured per 96 hrs. The series is classed as functional. The essentials: (§2)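 Neutropenic mice were infected iv with C. albicans K-1 2 h before therapy. Total doses of 1.25, 5, 20, 80 and 320 mg/kg/96 h were split into 1, 2, 4 or 6 ip doses (q96h, q48h, q24h, q16h), three mice per regimen. Effect is the log10 CFU/kidney relative to untreated controls at 96 h. Static and 1-log doses were taken from a Hill model fit.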

Series [7] relates to Nakaseomyces glabratus. Nature of the series: Antifungal activity against Candida glabrata 5376 infected in neutropenic ICR/Swiss mouse candidiasis model assessed as dose required to maintain […] of 3.71 +/- 0.21 log10CFU per kidney administered intraperitoneally once every 96 hrs measured per 96 hrs.
Series [8] relates to Candida albicans. In words: Antifungal activity against Candida albicans K-1 infected in neutropenic ICR/Swiss mouse candidiasis model assessed as […] burden per kidney administered intraperitoneally every 24 hrs up to 4 days measured per 96 hrs. The series is classed as functional. As to conditions: K-1, Kidney, ip. The essentials: as §2
In series [9] the test system is Nakaseomyces glabratus. In words: Antifungal activity against Candida glabrata 32930 infected in neutropenic ICR/Swiss mouse candidiasis model assessed as dose required for 1-log10 reduction in […] per kidney administered intraperitoneally every 24 hrs up to 4 days measured per 24 hrs. The series is classed as functional. The method in brief: (§3)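 Neutropenic mice (cyclophosphamide sc on days −4, −1 and +2) were infected iv 2 h before therapy. Five total doses from 0.078 to 20 mg/kg/24 h were given ip q24h for 4 days, three mice per regimen. Kidney CFU were measured at the end of therapy. Static and 1-log-kill doses were derived from a Hill sigmoid dose-effect fit.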

Series [10] has as its system Nakaseomyces glabratus. In words: Antifungal activity against Candida glabrata 37661 assessed as partial growth inhibition after 24 hrs by CLSI end point method. The series is classed as functional. The note with it: Nakaseomyces glabratus, 37661, 24 h. The method in brief: (§4)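 Two end points were read against the drug-free control well: partial growth inhibition (the CLSI end point) and complete inhibition. Run in duplicate on four separate occasions; the value is the mean. Drug stock was made in DMSO and diluted in 0.9% NaCl.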

Series [11] relates to Nakaseomyces glabratus. In words: Antifungal activity against Candida glabrata 5376 infected in neutropenic ICR/Swiss mouse candidiasis model assessed as suppression of fungal regrowth at 20 mg/kg, ip administered 2 hrs postinfection as single dose by time-kill assay. The series is classed as functional, organism-based. Also on record: dose 20 mg/kg. The method in brief:
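Neutropenic mice were infected i.v. and 2 h later given a single i.p. dose (1.25, 5 or 20 mg/kg). Groups of three treated and three control mice were killed at intervals over 96 h, and kidney CFU were counted on SDA (limit 100 CFU/ml). The post-antifungal effect is t − c: the time for a 1 log10 CFU/kidney increase once serum levels fall below the MIC in treated mice, minus the same time in controls.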

The test system of series [12] is Candida albicans. In words: Antifungal activity against Candida albicans K-1 assessed as complete growth inhibition after 24 hrs by CLSI end point method. The note with it: K-1, 24 h. The series is classed as functional. The essentials: as §1
Series [13] deals with Nakaseomyces glabratus. In words: Antifungal activity against Candida glabrata 5376 infected in neutropenic ICR/Swiss mouse candidiasis model assessed as […] burden per kidney administered intraperitoneally every 48 hrs up to 4 days measured per 96 hrs. The series is classed as functional. As to conditions: Nakaseomyces glabratus, 5376, Kidney, ip. The essentials:
(§5)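 Neutropenic ICR/Swiss mice infected i.v. with the strain; therapy began 2 h later. Total doses of 1.25–320 mg/kg/96 h were given i.p. as 1, 2, 4 or 6 doses (q96h, q48h, q24h, q16h), three mice per regimen. Kidney CFU were counted after 4 days. Effect is the change from untreated controls at the end of therapy.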

Series [14] relates to Candida albicans. Nature of the series: Antifungal activity against Candida albicans 98-210 assessed as partial growth inhibition after 24 hrs by CLSI end point method. The series is classed as functional. As to conditions: 98-210, 24 h. The essentials: as §1
The subject of series [15] is Candida albicans. In words: Antifungal activity against Candida albicans 98-17 infected in neutropenic ICR/Swiss mouse candidiasis model assessed as dose required for 1-log10 reduction in […] per kidney administered intraperitoneally every 24 hrs up to 4 days measured per 24 hrs. The series is classed as functional. The essentials: as §3
For series [16], the system named is Nakaseomyces glabratus. In words: Antifungal activity against Candida glabrata 33609 infected in neutropenic ICR/Swiss mouse candidiasis model assessed as dose required to maintain […] of 1.83 +/- 0.54 log10CFU per kidney administered intraperitoneally every 24 hrs up to 4 days measured per 24 hrs. The series is classed as functional.
Series [17] relates to Nakaseomyces glabratus. Nature of the series: Antifungal activity against Candida glabrata 5376 infected in neutropenic ICR/Swiss mouse candidiasis model assessed as dose required for 1-log10 reduction in […] per kidney administered intraperitoneally once every 96 hrs measured per 96 hrs. The series is classed as functional. The method in brief: as §5
Series [18] deals with Nakaseomyces glabratus. In words: Antifungal activity against Candida glabrata 35315 assessed as partial growth inhibition after 24 hrs by CLSI end point method. The series is classed as functional. As to conditions: Nakaseomyces glabratus, 35315, 24 h. The method in brief: as §4
Series [19] relates to Nakaseomyces glabratus. In words: Antifungal activity against Candida glabrata 5376 infected in neutropenic ICR/Swiss mouse candidiasis model assessed as […] burden per kidney administered intraperitoneally every 16 hrs up to 4 days measured per 96 hrs. The series is classed as functional. The note with it: Nakaseomyces glabratus, 5376, Kidney, ip. The essentials:
as §5

Series [20] has as its system Nakaseomyces glabratus. In words: Antifungal activity against Candida glabrata 513 assessed as partial growth inhibition after 24 hrs by CLSI end point method. The note with it: Nakaseomyces glabratus, 513, 24 h. The series is classed as functional. The method in brief: as §4
The subject of series [21] is Nakaseomyces glabratus. Nature of the series: Antifungal activity against Candida glabrata 5376 infected in neutropenic ICR/Swiss mouse candidiasis model assessed as reduction of […] in kidney at 1.25 mg/kg, ip administered 2 hrs postinfection as single dose measured after 96 hrs post dosing by time-kill assay. The series is classed as functional, organism-based. Also on record: dose 1.25 mg/kg. The method in brief: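 Neutropenic mice given a single ip dose (1.25, 5 or 20 mg/kg) 2 h after tail-vein infection. Kidneys from 3 mice per time point collected nine times over 96 h. Homogenates serially diluted 1:10 and plated on SDA, 24 h at 35°C. Detection limit 100 CFU/ml.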

Usually MIC stands for the lowest concentration that inhibits growth of the organism. For orientation: Cmax means the peak of the concentration-time curve. The AUC is concentration integrated over time. High values mean more exposure, low ones less exposure. As usually defined, the ED50 is the dose at which the effect has come halfway, by size or by number of responders.

Regarding `CCCCCOc1ccc(-c2ccc(-c3ccc(C(=O)N[C@H]4C[C@@H](O)[C@@H](O)NC(=O)[C@@H]5[C@@H](O)[C@@H](C)CN5C(=O)[C@H]([C@@H](C)O)NC(=O)[C@H]([C@H](O)[C@@H](O)c5ccc(O)cc5)NC(=O)[C@@H]5C[C@@H](O)CN5C(=O)[C@H]([C@@H](C)O)NC4=O)cc3)cc2)cc1` [ANIDULAFUNGIN] ({pTerphenylCO(4''-OnC5H11)}-[Orn(4R-OH,5R-OH)]T[Hyp][hTyr(3S-OH,4S-OH)]T[Pro(3S-OH,4S-Me)]; lactam 1-C), the Activity was 30 mg/kg in the series on Nakaseomyces glabratus [1]; 9.19 mg/kg in the series on Candida albicans [6]; 9.06 mg/kg in the series with Nakaseomyces glabratus [7]; 3.31 mg/kg in the series with Nakaseomyces glabratus [9]; 1.95 mg/kg in the series with Candida albicans [15]; 2 mg/kg with Nakaseomyces glabratus [16]. Further, in the series with Nakaseomyces glabratus [17], the Activity was 16.6 mg/kg. Also, the MIC in the series with Nakaseomyces glabratus [2] was found to be 0.12 mg/L (≈ 0.105 µM); in the series on Nakaseomyces glabratus [10] it was 2 mg/L (≈ 1.75 µM); in the series on Candida albicans [12], 0.12 mg/L (≈ 0.105 µM); with Candida albicans [14] it was 0.015 mg/L (≈ 0.0132 µM); with Nakaseomyces glabratus [18], 0.25 mg/L (≈ 0.219 µM); in the series with Nakaseomyces glabratus [20] it was 0.06 mg/L (≈ 0.0526 µM). The compound also yielded a Cmax in [3] of 11 µg/mL. Also, the log10cfu with Nakaseomyces glabratus [4] turned out to be 0.96. The compound further showed an exposure (AUC) in series [5] of 112 µg·h/mL. For the same compound, the ED50 is 3.5 mg/kg in the series on Candida albicans [8], 13.4 mg/kg with Nakaseomyces glabratus [13] and 26.3 mg/kg in the series on Nakaseomyces glabratus [19]. For the same compound, the result in the series with Nakaseomyces glabratus [11] and in the series with Nakaseomyces glabratus [21] was Active.
